ChEMBL document CHEMBL1926569, “Novel (E)-1-(4-methyl-2-(alkylamino)thiazol-5-yl)-3-arylprop-2-en-1-ones as potent antimicrobial agents” (2011)
Converted amounts (≈) assume the structure as drawn.

Tests used:
Staphylococcus aureus [1] = assay: Antibacterial activity against Staphylococcus aureus ATCC 6538 after 24 hrs by microdilution method; type: functional; details: ATCC 6538, 24 h
Summary of the method: (§1)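 Broth microdilution in 96-well plates. Bacterial suspensions were adjusted in sterile saline to 1.0 × 10⁵ CFU/ml, prepared daily and kept at 4 °C. Compound was added to LB broth with 1.0 × 10⁴ CFU per well and shaken at 160 rpm for 24 h at […] (so in the source). MIC is the lowest concentration with no visible growth under a binocular microscope. OD655 was also read. Duplicate, repeated three times.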

Bacillus cereus [2] = assay: Antibacterial activity against clinical isolate of Bacillus cereus after 24 hrs by microdilution method; type: functional; summary of the method: as §1
Micrococcus flavus [3] = assay: Antibacterial activity against Micrococcus flavus ATCC 10240 after 24 hrs by microdilution method; type: functional; details: ATCC 10240, 24 h; summary of the method: as §1
Listeria monocytogenes [4] = assay: Antibacterial activity against Listeria monocytogenes NCTC 7973 after 24 hrs by microdilution method; type: functional; details: NCTC 7973, 24 h; summary of the method: as §1
Pseudomonas aeruginosa [5] = assay: Antibacterial activity against Pseudomonas aeruginosa ATCC 27853 after 24 hrs by microdilution method; type: functional; details: ATCC 27853, 24 h; summary of the method: as §1
Salmonella typhimurium [6] = assay: Antibacterial activity against Salmonella Typhimurium ATCC 13311 after 24 hrs by microdilution method; type: functional, Salmonella enterica subsp. enterica serovar Typhimurium; details: Salmonella enterica, ATCC 13311, 24 h; summary of the method: as §1
Escherichia coli [7] = assay: Antibacterial activity against Escherichia coli ATCC 35210 after 24 hrs by microdilution method; type: functional; details: ATCC 35210, 24 h; summary of the method: as §1
Enterococcus faecalis [8] = assay: Antibacterial activity against Enterococcus faecalis isolated from human after 24 hrs by microdilution method; type: functional; summary of the method: as §1
Staphylococcus aureus [9] = assay: Antibacterial activity against Staphylococcus aureus ATCC 6538 incubated for 24 hrs followed by serial sub-cultivation for 24 hrs by microdilution method; type: functional; details: ATCC 6538, 24 h
Summary of the method: (§2)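 MBC: after the 24 h LB broth microdilution (1.0 × 10⁴ CFU per well, 160 rpm), wells were serially sub-cultured into fresh broth plates and incubated a further 24 h. MBC is the lowest concentration with no visible growth, taken as 99.5% killing of the original inoculum. Duplicate, repeated three times.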

Bacillus cereus [10] = assay: Antibacterial activity against clinical isolate of Bacillus cereus incubated for 24 hrs followed by serial sub-cultivation for 24 hrs by microdilution; type: functional; summary of the method: as §2
Micrococcus flavus [11] = assay: Antibacterial activity against Micrococcus flavus ATCC 10240 incubated for 24 hrs followed by serial sub-cultivation for 24 hrs by microdilution; type: functional; details: ATCC 10240, 24 h; summary of the method: as §2
Listeria monocytogenes [12] = assay: Antibacterial activity against Listeria monocytogenes NCTC 7973 incubated for 24 hrs followed by serial sub-cultivation for 24 hrs by microdilution; type: functional; details: NCTC 7973, 24 h; summary of the method: as §2
Pseudomonas aeruginosa [13] = assay: Antibacterial activity against Pseudomonas aeruginosa ATCC 27853 incubated for 24 hrs followed by serial sub-cultivation for 24 hrs by microdilution; type: functional; details: ATCC 27853, 24 h; summary of the method: as §2
Salmonella typhimurium [14] = assay: Antibacterial activity against Salmonella Typhimurium ATCC 13311 incubated for 24 hrs followed by serial sub-cultivation for 24 hrs by microdilution; type: functional, Salmonella enterica subsp. enterica serovar Typhimurium; details: Salmonella enterica, ATCC 13311, 24 h; summary of the method: as §2
Escherichia coli [15] = assay: Antibacterial activity against Escherichia coli ATCC 35210 incubated for 24 hrs followed by serial sub-cultivation for 24 hrs by microdilution; type: functional; details: ATCC 35210, 24 h; summary of the method: as §2
Enterococcus faecalis [16] = assay: Antibacterial activity against Enterococcus faecalis isolated from human incubated for 24 hrs followed by serial sub-cultivation for 24 hrs by microdilution; type: functional; summary of the method: as §2
Aspergillus ochraceus [17] = assay: Antifungal activity against Aspergillus ochraceus ATCC 12066 after 72 hrs by serial dilution technique; type: functional; details: ATCC 12066, 72 h
Summary of the method: (§3)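 Modified microdilution in 96-well plates. Fungi were kept on malt agar at 4 °C. Spores were washed off in sterile 0.85% saline with 0.1% Tween 80. Compounds were dissolved at 1 mg/ml in 5% DMSO with 0.1% Tween 80 and added to malt broth with inoculum. Plates were shaken at 160 rpm for 72 h at 28 °C. Duplicate, repeated three times.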

Aspergillus niger [18] = assay: Antifungal activity against Aspergillus niger ATCC 6275 after 72 hrs by serial dilution technique; type: functional; details: ATCC 6275, 72 h; summary of the method: as §3
Aspergillus flavus [19] = assay: Antifungal activity against Aspergillus flavus ATCC 9643 after 72 hrs by serial dilution technique; type: functional; details: ATCC 9643, 72 h; summary of the method: as §3
Talaromyces funiculosus [20] = assay: Antifungal activity against Penicillium funiculosum ATCC 36839 after 72 hrs by serial dilution technique; type: functional; details: ATCC 36839, 72 h; summary of the method: as §3
Penicillium ochrochloron [21] = assay: Antifungal activity against Penicillium ochrochloron ATCC 9112 after 72 hrs by serial dilution technique; type: functional; details: ATCC 9112, 72 h; summary of the method: as §3
Trichoderma viride [22] = assay: Antifungal activity against Trichoderma viride IAM 5061 after 72 hrs by serial dilution technique; type: functional; details: IAM 5061, 72 h; summary of the method: as §3
Candida albicans [23] = assay: Antifungal activity against Candida albicans isolated from human after 72 hrs by serial dilution technique; type: functional; summary of the method: as §3
Aspergillus ochraceus [24] = assay: Antifungal activity against Aspergillus ochraceus ATCC 12066 incubated for 72 hrs followed by serial sub-cultivation for 72 hrs by serial dilution technique; type: functional; details: ATCC 12066, 72 h
Summary of the method: (§4)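 MFC: material from 72 h malt broth microdilution wells was serially sub-cultured into fresh broth plates and incubated a further 72 h at 28 °C. Fungicidal concentration is taken from growth after sub-culture. Duplicate, repeated three times.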

Aspergillus fumigatus [25] = assay: Antifungal activity against Aspergillus fumigatus isolated from human incubated for 72 hrs followed by serial sub-cultivation for 72 hrs by serial dilution technique; type: functional; summary of the method: as §4
Aspergillus niger [26] = assay: Antifungal activity against Aspergillus niger ATCC 6275 incubated for 72 hrs followed by serial sub-cultivation for 72 hrs by serial dilution technique; type: functional; details: ATCC 6275, 72 h; summary of the method: as §4
Aspergillus flavus [27] = assay: Antifungal activity against Aspergillus flavus ATCC 9643 incubated for 72 hrs followed by serial sub-cultivation for 72 hrs by serial dilution technique; type: functional; details: ATCC 9643, 72 h; summary of the method: as §4
Talaromyces funiculosus [28] = assay: Antifungal activity against Penicillium funiculosum ATCC 36839 incubated for 72 hrs followed by serial sub-cultivation for 72 hrs by serial dilution technique; type: functional; details: ATCC 36839, 72 h; summary of the method: as §4
Penicillium ochrochloron [29] = assay: Antifungal activity against Penicillium ochrochloron ATCC 9112 incubated for 72 hrs followed by serial sub-cultivation for 72 hrs by serial dilution technique; type: functional; details: ATCC 9112, 72 h; summary of the method: as §4
Trichoderma viride [30] = assay: Antifungal activity against Trichoderma viride IAM 5061 incubated for 72 hrs followed by serial sub-cultivation for 72 hrs by serial dilution technique; type: functional; details: IAM 5061, 72 h; summary of the method: as §4
Candida albicans [31] = assay: Antifungal activity against Candida albicans isolated from human incubated for 72 hrs followed by serial sub-cultivation for 72 hrs by serial dilution technique; type: functional; summary of the method: as §4
Pseudomonas aeruginosa [32] = assay: Ratio of ampicillin MIC to compound MIC for Pseudomonas aeruginosa ATCC 27853; type: functional
Aspergillus ochraceus [33] = assay: Ratio of bifonazole to compound for Aspergillus ochraceus ATCC 12066; type: functional
Aspergillus niger [34] = assay: Ratio of bifonazole to compound for Aspergillus niger ATCC 6275; type: functional
Talaromyces funiculosus [35] = assay: Ratio of bifonazole to compound for Penicillium funiculosum ATCC 36839; type: functional
Penicillium ochrochloron [36] = assay: Ratio of bifonazole to compound for Penicillium ochrochloron ATCC 9112; type: functional
Trichoderma viride [37] = assay: Ratio of bifonazole to compound for Trichoderma viride IAM 5061; type: functional
Candida albicans [38] = assay: Ratio of bifonazole to compound for Candida albicans isolated from human; type: functional
Aspergillus ochraceus [39] = assay: Ratio of ketoconazole to compound for Aspergillus ochraceus ATCC 12066; type: functional
Aspergillus fumigatus [40] = assay: Ratio of ketoconazole to compound for Aspergillus fumigatus isolated from human; type: functional
Penicillium ochrochloron [41] = assay: Ratio of ketoconazole to compound for Penicillium ochrochloron ATCC 9112; type: functional
Candida albicans [42] = assay: Ratio of ketoconazole to compound for Candida albicans isolated from human; type: functional
Aspergillus ochraceus [43] = assay: Antifungal activity against Aspergillus ochraceus after 72 hrs by serial dilution technique

- MIC (Staphylococcus aureus [1]): 98 µM (≈ 30.1 µg/mL)
- MIC (Bacillus cereus [2]): 81.7 µM (≈ 25.1 µg/mL)
- MIC (Micrococcus flavus [3]): 65.3 µM (≈ 20 µg/mL)
- MIC (Listeria monocytogenes [4]): 98 µM (≈ 30.1 µg/mL)
- MIC (Pseudomonas aeruginosa [5]): 65.3 µM (≈ 20 µg/mL)
- MIC (Salmonella typhimurium [6]): 49 µM (≈ 15 µg/mL)
- MIC (Escherichia coli [7]): 65.3 µM (≈ 20 µg/mL)
- MIC (Enterococcus faecalis [8]): 81.7 µM (≈ 25.1 µg/mL)
- MIC (Aspergillus ochraceus [17]): 65.3 µM (≈ 20 µg/mL)
- MIC (Aspergillus niger [18]): 65.3 µM (≈ 20 µg/mL)
- MIC (Aspergillus flavus [19]): 65.3 µM (≈ 20 µg/mL)
- MIC (Talaromyces funiculosus [20]): 32.7 µM (≈ 10 µg/mL)
- MIC (Penicillium ochrochloron [21]): 65.3 µM (≈ 20 µg/mL)
- MIC (Trichoderma viride [22]): 32.7 µM (≈ 10 µg/mL)
- MIC (Candida albicans [23]): 32.7 µM (≈ 10 µg/mL)
- MIC (Aspergillus ochraceus [43]): 49 µM (≈ 15 µg/mL)
Compound: CCNc1nc(C)c(C(=O)/C=C/c2ccc(Cl)cc2)s1
- MBC (Staphylococcus aureus [9]): 98 µM (≈ 30.1 µg/mL)
- MBC (Bacillus cereus [10]): 81.7 µM (≈ 25.1 µg/mL)
- MBC (Micrococcus flavus [11]): 81.7 µM (≈ 25.1 µg/mL)
- MBC (Listeria monocytogenes [12]): 98 µM (≈ 30.1 µg/mL)
- MBC (Pseudomonas aeruginosa [13]): 98 µM (≈ 30.1 µg/mL)
- MBC (Salmonella typhimurium [14]): 49 µM (≈ 15 µg/mL)
- MBC (Escherichia coli [15]): 98 µM (≈ 30.1 µg/mL)
- MBC (Enterococcus faecalis [16]): 81.7 µM (≈ 25.1 µg/mL)
- MFC (Aspergillus ochraceus [24]): 81.7 µM (≈ 25.1 µg/mL)
- MFC (Aspergillus fumigatus [25]): 65.3 µM (≈ 20 µg/mL)
- MFC (Aspergillus niger [26]): 81.7 µM (≈ 25.1 µg/mL)
- MFC (Aspergillus flavus [27]): 81.7 µM (≈ 25.1 µg/mL)
- MFC (Talaromyces funiculosus [28]): 65.3 µM (≈ 20 µg/mL)
- MFC (Penicillium ochrochloron [29]): 81.7 µM (≈ 25.1 µg/mL)
- MFC (Trichoderma viride [30]): 65.3 µM (≈ 20 µg/mL)
- MFC (Candida albicans [31]): 65.3 µM (≈ 20 µg/mL)
- Ratio (Pseudomonas aeruginosa [32]): 10
- Ratio (Aspergillus ochraceus [33]): 10
- Ratio (Aspergillus niger [34]): 10
- Ratio (Talaromyces funiculosus [35]): 10
- Ratio (Penicillium ochrochloron [36]): 10
- Ratio (Trichoderma viride [37]): 10
- Ratio (Candida albicans [38]): 10
- Ratio (Aspergillus ochraceus [39]): 10
- Ratio (Aspergillus fumigatus [40]): 10
- Ratio (Penicillium ochrochloron [41]): 10
- Ratio (Candida albicans [42]): 10
